Data as given in ChEMBL document CHEMBL1150569, “Three new furan derivatives and a new fatty acid from a Taiwanese marine sponge Plakortis simplex” (J Nat Prod, 2001).
Values after ≈ are worked out from the molar mass of the structure shown.

Key:
[1] = Cytotoxicity against human COLO250 cells; type: functional, cell-based
Outline: (§1)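 In vitro cytotoxicity against human tumor cells: COLO-250 colon carcinoma cells and KB-16 nasopharyngeal carcinoma cells. Activity expressed as IC50 in µg/mL.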

[2] = Cytotoxicity against human KB16 cells; type: functional, cell-based; outline: as §1
[3] = Homo sapiens, KB16, read-out: IC50

For CCCCC(CCC=O)CCCCCCCc1ccc(CC(=O)OC)o1 (stereo not drawn) [PLAKORSIN C], the IC50 [1] was “Not Active” and the IC50 ([2]; kb16) was “Not Active”.
With CCCCCCCCCCCCCCCC[C@@]1(OC)C=C[C@@H](CC(=O)OC)OO1 [CHONDRILLIN] the IC50 [1] was “Not Active” and the IC50 [2, 3] was 0.74 µg/mL (≈ 1.79 µM).
In the case of COC(=O)/C=C\C=C/C(=O)O, the IC50 [1] is reported as “Not Active” and the IC50 ([2]; kb16) is reported as “Not Active”.
In the case of CCCCCCCCCCCCCCCCc1ccc(CC(=O)OC)o1 [PLAKORSIN A], the IC50 [1] is reported as “Not Active” and the IC50 ([2]; kb16) is reported as “Not Active”.
With COC(=O)C[C@@H]1C=CC(=O)O1 the IC50 [1] was “Not Active” and the IC50 ([2]; kb16) was “Not Active”.
For CCCCCCCCCCCCCCCCc1ccc(CC(=O)O)o1 [PLAKORSIN B], the IC50 ([1]; Homo sapiens, read-out: IC50) was 0.28 µg/mL (≈ 0.799 µM) and the IC50 [2, 3] was 3.43 µg/mL (≈ 9.78 µM).
For CCCCCCCCCCCCCCCCC(=O)/C=C/C1OC1C(=O)O (stereo not drawn) [PLAKORTIC ACID], the IC50 [1] was “Not Active” and the IC50 ([2]; kb16) was “Not Active”.
For CCCCCCCCCCCCCCCC[C@@]1(OC)C=C[C@H](CC(=O)OC)OO1, the IC50 [1] was “Not Active” and the IC50 ([2]; kb16) was “Not Active”.
For COC(=O)CCC(=O)CC(=O)OC, the IC50 [1] was “Not Active” and the IC50 ([2]; kb16) was “Not Active”.
